How the values were obtained:
[1] = molecular target: Amyloid-beta precursor protein (Homo sapiens, UniProt P05067); assay: Binding affinity to amyloid beta (1 to 42) (unknown origin) aggregates assessed as apparent dissociation constant after 30 mins by fluorescence spectroscopic analysis; conditions: read-out: Kd(app)
Procedure, shortened: (§1)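 Tau: human 441-aa tau expressed in E. coli, aggregated at 1 mg/mL in MES buffer pH 6.8 with 0.1 mg/mL heparin, 37 °C for 3 days with shaking. Abeta1-42 aggregated at 0.25 mg/mL in PBS pH 7.4, 37 °C for 42 h with shaking. Aggregates at final 10 µg/mL were incubated with ligand (final 0.02–10 µM) for 30 min at room temperature. Apparent Kd was taken from fluorescence saturation curves at ex 440 nm, em 510 nm (tau) or em 480 nm (Abeta). Mean ± SEM of six independent experiments.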

[2] = molecular target: Microtubule-associated protein tau (Homo sapiens, UniProt P10636); assay: Binding affinity to recombinant human tau (441 amino acid residues) aggregates expressed in Escherichia coli assessed as apparent dissociation constant after 30 mins by fluorescence spectroscopic analysis; conditions: read-out: Kd(app); procedure, shortened: as §1
Homo sapiens = organism: Homo sapiens; assay: Selectivity ratio of Kd(app) for amyloid beta (1 to 42) (unknown origin) aggregates to Kd(app) for recombinant human tau (441 amino acid residues) aggregates
Procedure, shortened: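 Human 441-aa tau, expressed in E. coli, was aggregated at 1 mg/mL (MES pH 6.8, 0.1 mg/mL heparin, 37 °C, 3 days, shaking). Aβ1–42 was aggregated at 0.25 mg/mL (PBS pH 7.4, 37 °C, 42 h). Aggregates were incubated 30 min at room temperature with ligand, and fluorescence read at ex 440 nm, em 510 nm (tau) or 480 nm (Aβ). Apparent Kd came from saturation curves over six independent experiments, and the ratio is Kd(Aβ)/Kd(tau).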

Chain of Microtubule-associated protein tau (P10636 whole entry): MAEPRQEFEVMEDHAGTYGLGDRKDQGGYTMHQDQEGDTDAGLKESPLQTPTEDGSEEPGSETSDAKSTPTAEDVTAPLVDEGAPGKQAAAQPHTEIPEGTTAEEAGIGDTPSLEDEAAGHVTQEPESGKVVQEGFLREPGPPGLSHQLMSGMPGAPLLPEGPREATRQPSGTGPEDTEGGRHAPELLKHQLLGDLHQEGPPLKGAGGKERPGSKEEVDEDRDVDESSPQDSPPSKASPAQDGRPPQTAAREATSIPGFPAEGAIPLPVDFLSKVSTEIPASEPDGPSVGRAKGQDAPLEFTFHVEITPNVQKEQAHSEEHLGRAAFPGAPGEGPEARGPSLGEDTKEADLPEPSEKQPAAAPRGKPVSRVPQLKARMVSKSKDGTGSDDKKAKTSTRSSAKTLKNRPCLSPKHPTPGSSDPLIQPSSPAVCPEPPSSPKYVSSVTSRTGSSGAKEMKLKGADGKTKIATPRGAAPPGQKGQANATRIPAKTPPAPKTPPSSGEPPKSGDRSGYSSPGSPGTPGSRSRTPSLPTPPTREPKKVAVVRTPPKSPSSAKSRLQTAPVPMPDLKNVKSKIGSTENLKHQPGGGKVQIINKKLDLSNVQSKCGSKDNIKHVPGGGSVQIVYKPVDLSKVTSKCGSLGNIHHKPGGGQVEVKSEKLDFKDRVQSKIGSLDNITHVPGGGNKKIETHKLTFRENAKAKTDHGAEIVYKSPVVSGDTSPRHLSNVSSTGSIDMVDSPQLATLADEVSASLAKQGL
Chain of Amyloid-beta precursor protein (P05067 whole entry): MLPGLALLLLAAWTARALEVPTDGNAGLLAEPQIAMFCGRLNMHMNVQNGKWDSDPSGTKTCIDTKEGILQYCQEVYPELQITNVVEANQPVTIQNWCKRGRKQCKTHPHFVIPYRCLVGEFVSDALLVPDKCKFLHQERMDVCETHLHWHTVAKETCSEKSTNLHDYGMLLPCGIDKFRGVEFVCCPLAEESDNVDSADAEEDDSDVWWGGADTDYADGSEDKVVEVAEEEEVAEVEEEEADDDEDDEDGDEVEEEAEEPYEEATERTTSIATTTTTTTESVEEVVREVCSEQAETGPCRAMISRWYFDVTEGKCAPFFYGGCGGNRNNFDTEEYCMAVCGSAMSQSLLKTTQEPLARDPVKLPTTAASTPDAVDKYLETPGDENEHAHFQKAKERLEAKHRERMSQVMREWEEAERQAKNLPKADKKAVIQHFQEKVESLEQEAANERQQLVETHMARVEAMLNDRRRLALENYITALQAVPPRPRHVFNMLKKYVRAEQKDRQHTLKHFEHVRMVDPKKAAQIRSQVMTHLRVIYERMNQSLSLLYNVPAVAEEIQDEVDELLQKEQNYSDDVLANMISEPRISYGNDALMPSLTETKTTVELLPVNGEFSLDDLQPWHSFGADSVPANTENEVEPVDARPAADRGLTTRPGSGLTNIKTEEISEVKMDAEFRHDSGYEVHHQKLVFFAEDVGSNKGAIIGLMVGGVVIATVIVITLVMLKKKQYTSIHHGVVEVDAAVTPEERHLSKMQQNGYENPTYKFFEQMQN

Kd [1]: 900 nM
Kd [2]: 2360 nM
Selectivity ratio (Homo sapiens): 0.38
Compound: Nc1ccc(/C=C/c2nc3ccc(I)cc3[nH]2)cc1

— ChEMBL document CHEMBL2384977, “Synthesis and biological evaluation of novel styryl benzimidazole derivatives as probes for imaging of neurofibrillary tangles in Alzheimer's disease” (Bioorg Med Chem, 2013)
